Bioassay records as filed in PubChem.
Compounds with a hit are over-represented: about 2.9% of the library has one in this group of screens.
Apaf-1 inh = inhibitors of human Apaf-1 apoptosome, primary screen, biochemical, DEVD-Rh110 fluorescence, uHTS. actives 0.71% (n = 330,000). inhibition, % at 20 µM. AID 489030, 2010. Apoptotic protease-activating factor 1 (Homo sapiens), O14727. reconstituted apoptosome caspase-3 activity; active = inhibition of at least 40% at 20 µM
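System: Apoptosome proteins | Medium: Hepes pH 7.5 with detergent and BSA | Also added: Cytochrome c trigger plus (Z-DEVD)2-Rh110 caspase-3 substrate | Incubation: 30 min compound preincubation, 50 min activation, room temperature | Detection: Rhodamine 110 fluorescence at Ex 480/Em 540 nm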
MEKK2mut PB1 HTS = MEK5 binding signal on mutant MEKK2 PB1, primary screen, biochemical, multiplex bead flow cytometry, Alexa488-MEK5 | Alexa488-MEK5 binding to MEKK2 mutant | percent response, % at 10 µM | actives 0.35% (n = 290,000) | AID 1530, 2009; in the data active = percent response above about 24%, passing the limit was not always enough
MEKK2 WT-MEK5 = modulators of MEK5 binding to wildtype MEKK2, primary screen, biochemical, multiplex bead flow cytometry, Alexa488-MEK5 | Mitogen-activated protein kinase kinase kinase 2 (Homo sapiens), Q9Y2U5 | AID 1531, 2009 | binding response (% of control), % at 10 µM | actives 1.1% (n = 290,000) | Alexa488-MEK5 binding to MEKK2 WT; actives lie on both sides; in the data active = binding response below about 67% or above about 130%
UBC13 inh = UBC13 polyubiquitin chain formation inhibitors, primary screen, biochemical, TR-FRET, uHTS | inhibition, % at 20 µM | actives 0.47% (n = 330,000); in the data active = inhibition above about 45%, passing the limit was not always enough
Target sequence (P61088 whole entry, looked up): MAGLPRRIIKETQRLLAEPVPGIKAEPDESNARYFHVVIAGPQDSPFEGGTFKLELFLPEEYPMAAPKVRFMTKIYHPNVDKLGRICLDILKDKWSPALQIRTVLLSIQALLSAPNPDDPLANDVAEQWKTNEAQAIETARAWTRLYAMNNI
MEKK3 PB1 HTS = modulators of MEKK3-MEK5 PB1 binding, primary screen, biochemical, wildtype MEKK3, multiplex bead flow cytometry, Alexa488-MEK5; bead-based flow cytometry, Alexa488-MEK5 binding to MEKK3; actives lie on both sides; 0 = blocked by unlabeled MEK5, 100 = vehicle; binding response (% of control), % at 10 µM; actives 1.4% (n = 290,000);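 active = binding response more than 3 SD above or below the average of its plate-row segment, actives on both sides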;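 also: Alexa488 bead fluorescence after subtracting the streptavidin-only scavenger bead signal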
MEKK2wt confirm = modulators of MEK5 binding to wildtype MEKK2, confirmation, biochemical, single concentration, multiplex bead flow cytometry; shares compounds with MEKK3 PB1 HTS; Alexa488-MEK5 binding to MEKK2 WT; actives lie on both sides; binding response (% of control), % at 10 µM; actives 2.4% (n = 5,900); in the data active = binding response below about 16% or above about 210%; inactive = in between
MEKK2mut confirm = mutant MEKK2 PB1-MEK5 binding signal retest – biochemical, single concentration, multiplex bead flow cytometry, confirmation; shares compounds with MEKK3 PB1 HTS; Alexa488-MEK5 binding to MEKK2 mutant; percent response, % at 10 µM; actives 2% (n = 5,900); in the data active = percent response mostly above about 71%, no sharp cut-off; inactive = mostly below about 38%;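 also: higher means compound restores mutant binding toward wildtype level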
MEKK3 confirm = MEKK3 wild-type PB1 binding to MEK5, inhibitors, confirmation, biochemical, bead multiplex flow cytometry, single concentration, wildtype | shares compounds with MEKK3 PB1 HTS | actives 1.8% (n = 5,900) | AID 1894, 2009 | binding response (% of control), % at 10 µM | Alexa488-MEK5 binding to MEKK3; stronger effect = lower value;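 active = binding response below 72% of control, or above a set upper limit, though filed actives all read lower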
A number is an active result; i = inactive; nt = no result given; [ ] = another dose, or the depositor's remark.

SMILES | Apaf-1 inh | MEKK2mut PB1 HTS | MEKK2 WT-MEK5 | UBC13 inh | MEKK3 PB1 HTS | MEKK2wt confirm | MEKK2mut confirm | MEKK3 confirm
COc1cccc(/C=C/C(=O)OCC(=O)Nc2cccc(S(=O)(=O)NC3=NCCCCC3)c2)c1 | i | nt | nt | i | nt | nt | nt | nt
CCCC(CCC(=O)Nc1ccc(C(=O)OC)cc1)C(=O)O (stereo not given) | i | i | i | i | 125 | i | i | i
COC(=O)C1=C(C)NC(=O)NC1c1ccc(-c2ccc(Cl)cc2)o1 (stereo not given) | i | i | 4.0[inhibitor] | i | i | i | i | i
COc1cccc(CNS(=O)(=O)c2ccc(S(=O)(=O)N3CCCC3)cc2)c1 | i | 454 | 601 | i | i | i | i | i
O=C(C[n+]1ccc(-c2cc(C(=O)Nc3cccc(C(F)(F)F)c3)c3ccccc3n2)cc1)c1cccc([N+](=O)[O-])c1 | i | i | 158 | i | i | i | 99 | i
O=C(NCc1cccs1)c1cc2c(s1)CS(=O)(=O)C2 | i | i | i | i | i | nt | nt | nt
Cc1cccc(Cn2cc(/C=C/[N+](=O)[O-])c3ccccc32)c1 | i | i | 57[inhibitor] | i | i | i | i | i
CC1(C)Cc2cccc(OCC(O)CN3CCN(c4ccccn4)CC3)c2O1 (stereo not given) | nt | i | i | nt | 127.0 | i | i | i
Cn1c(C(=O)NCCN2CCOCC2)cc2c(=O)n(C)c3ccccc3c21 | i | i | i | i | i | nt | nt | nt
CN(C(=O)C(C)(C)C)C1c2c(ccc3ccccc23)OCC1CO (stereo not given) | nt | i | i | nt | i | nt | nt | nt
O=C(NCCN1CCN(Cc2ccccc2)CC1)Nc1cc(Cl)cc(Cl)c1 | i | i | 139 | i | i | i | i | i
C#CCOCCOCCOCCNc1nc(N2CCOCC2)nc(N2CCN(C(=O)[C@H](CCCCN)n3cc([C@@H](N)C(C)CC)nn3)CC2)n1 (stereo not given in full) | i | i | i | i | i | nt | nt | nt
CCn1ncc(C2=NOC(C(=O)Nc3ccc4c(c3)OCO4)C2)c1C (stereo not given) | i | i | 1.0[inhibitor] | i | 2.0[inhibitor] | i | i | i
COc1cccc(NC(=O)CN2C(=O)c3cccnc3Oc3ccc(Cl)cc32)c1 | i | i | i | i | i | nt | nt | nt
O=C(Nc1ccccc1C(=O)Nc1nncs1)c1ccccc1 | i | i | i | i | i | nt | nt | nt
COC(=O)Cn1c2ccc(Cl)cc2c2nc(C)sc21 | i | i | i | i | i | nt | nt | nt
CC(C)(C)C(=O)OCc1nc(-c2ccc(F)cc2)cs1 | i | i | 44.0[inhibitor] | i | i | i | i | i
O=[N+]([O-])c1ccc(CN2CCN(c3ccccc3)CC2)o1 | i | i | i | i | 122.0 | i | i | i
CCOC(=O)c1ccccc1-n1c(C)cc(C2N=C(N)Nc3nc4ccccc4n32)c1C (stereo not given) | i | i | 146 | i | i | i | i | i
COCCCNCC(O)COc1cccc2[nH]c(C)cc12 (stereo not given) | i | i | i | i | i | nt | nt | nt
CCCCn1c(SCC(=O)NCc2ccc3c(c2)OCO3)nnc1C(CC)N(C)C (stereo not given) | i | nt | nt | i | nt | nt | nt | nt
CCN(CC)S(=O)(=O)c1ccc(Cl)c(NC(=O)COc2ccc(OC)cc2)c1 | i | i | i | i | i | nt | nt | nt
Cn1nc(Oc2ncc(C(F)(F)F)cc2Cl)cc1C(F)(F)F | i | i | i | i | i | nt | nt | nt
